Active and inactive are the calls of the source.
Columns and labels:
Mus musculus [1] = assay: Licking latency was measured after 15 min treatment (at dose=10 mg/kg) by using mouse hot plate test; assay type: functional
Outline: (§1)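 Male Swiss-Webster mice (22-28 g), 23 ± 1 °C, 12-h light/dark cycle, food and water ad libitum. Hot plate at 52.5 ± 0.1 °C with licking latency as read-out and 45 s cutoff. Mice with pre-drug latency below 12 or over 18 s were rejected. Compounds given sc, 5-12 mice per test. Significance was assessed by Dunnett's two-tailed test, P < 0.05.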

Mus musculus [2] = species on record: Mus musculus; assay: Analgesic efficacy is expressed as percentage of that morphine, done on mouse.; assay type: functional
Mus musculus [3] = assay: Licking latency was measured after 30 min treatment (at dose=25 mg/kg) by using mouse hot plate test (*P<0.01); assay type: functional; outline: as §1
Mus musculus [4] = assay: MAD: minimal dose able to induce a statistically significant increase of the pain threshold, done on mouse; sc; assay type: functional
Outline: (§2)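 Mouse hot plate test (52.5 ± 0.1 °C, 45 s cutoff) after sc dosing, in male Swiss-Webster mice. The value is the lowest dose giving a statistically significant rise in pain threshold. Dunnett's two-tailed test compared treated mice at maximum reaction time with pretest time, P < 0.05.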

Mus musculus [5] = assay: Licking latency was measured after 30 min treatment (at dose=10 mg/kg) by using mouse hot plate test; assay type: functional; outline: as §1
Mus musculus [6] = assay: Licking latency was measured after 45 min treatment (at dose=10 mg/kg) by using mouse hot plate test; assay type: functional; outline: as §1
Mus musculus [7] = assay: Licking latency was measured after 45 min treatment (at dose=25 mg/kg) by using mouse hot plate test; assay type: functional; outline: as §1
Mus musculus [8] = assay: Licking latency was measured before treatment (at dose=10 mg/kg) by using mouse hot plate test; assay type: functional; outline: as §1
Mus musculus [9] = assay: Licking latency was measured before treatment (at dose=25 mg/kg) by using mouse hot plate test; assay type: functional; outline: as §1
Mus musculus [10] = assay: Licking latency was measured after 15 min treatment (at dose=25 mg/kg) by using mouse hot plate test; assay type: functional; outline: as §1
Mus musculus [11] = species on record: Mus musculus; assay: Analgesic efficacy is expressed as percentage of that epibatidine, done on mouse.; assay type: functional
Mus musculus [12] = assay: MNTD:Maximal nontoxic dose of the compound, done on mouse; sc; assay type: functional
Outline: (§3)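 Male Swiss-Webster mice dosed sc. The value is the highest dose causing no visible behavioural change (tremors, convulsions, hypomotility etc.), so that treated mice could not be told apart from untreated ones. Behaviour was scored by the Irwin method in groups of at least 10 animals.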

Mus musculus [13] = assay: Licking latency was measured after 15 min treatment (at dose=5 mg/kg) by using mouse hot plate test; assay type: functional; outline: as §1
Mus musculus [14] = assay: Licking latency was measured after 30 min treatment (at dose=5 mg/kg) by using mouse hot plate test; assay type: functional; outline: as §1
Mus musculus [15] = assay: Licking latency was measured after 45 min treatment (at dose=5 mg/kg) by using mouse hot plate test; assay type: functional; outline: as §1
Mus musculus [16] = assay: Licking latency was measured before treatment (at dose=5 mg/kg) by using mouse hot plate test; assay type: functional
Outline: (§4)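 Male Swiss-Webster mice (22-28 g), 23 ± 1 °C, 12-h light/dark cycle. Hot plate at 52.5 ± 0.1 °C. Mice with pre-drug licking latency below 12 s or over 18 s were rejected. Cutoff 45 s. Compound given sc; latency read before dosing and at 15, 30 and 45 min. 5-12 mice per test.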

Mus musculus [17] = assay: Licking latency was measured after 30 min treatment (at dose=25 mg/kg) by using mouse hot plate test(*P<0.05); assay type: functional; outline: as §1
Mus musculus [18] = assay: Licking latency was measured after 15 min treatment (at dose=25 mg/kg) by using mouse hot plate test (*P<0.01); assay type: functional; outline: as §1
Mus musculus [19] = assay: Licking latency was measured after 45 min treatment (at dose=25 mg/kg) by using mouse hot plate test (*P<0.05); assay type: functional; outline: as §1
Mus musculus [20] = assay: Licking latency was measured before treatment (at dose=50 mg/kg) by using mouse hot plate test; assay type: functional; outline: as §4
Mus musculus [21] = assay: Licking latency was measured after 15 min treatment (at dose=50 mg/kg) by using mouse hot plate test; assay type: functional; outline: as §1
Mus musculus [22] = assay: MAD: minimal dose able to induce a statistically significant increase of the pain threshold, done on mouse; sc; IA = inactive; assay type: functional, organism-based; outline: as §2
Mus musculus [23] = assay: Licking latency was measured after 45 min treatment (at dose=50 mg/kg) by using mouse hot plate test; assay type: functional; outline: as §1
Mus musculus [24] = assay: Licking latency was measured after 30 min treatment (at dose=50 mg/kg) by using mouse hot plate test; assay type: functional; outline: as §1
TE-671 [25] = assay: Cholinergic interactions was measured with FLIPR device on TE671 cells and given as Effective dose; assay type: functional, cell-based; settings: Homo sapiens
Outline: (§5)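 Cells were plated on poly(ethylenimine)-coated plates and used about 72 h later. Loading was Fluo-3 AM for 1 h at 37 °C, followed by washes in Hepes-salts buffer, pH 7.4. FLIPR recorded Ca2+ fluorescence over 5 min after agonist addition. Responses were normalized to 100 µM nicotine (100%) and unloaded cells (0%), and EC50 and intrinsic activity were derived from concentration-response curves.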

K177 cell line [26] = assay: Cholinergic interactions was measured with FLIPR device on […] cells and given as EC50.; assay type: functional, cell-based; settings: Homo sapiens; outline: as §5
IMR-32 [27] = assay: Cholinergic interactions was measured with FLIPR device on cells of IMR-32 human neuroblastoma clonal line and given as Intrinsic activity; assay type: functional; outline: as §5
K177 cell line [28] = assay: Cholinergic interactions was measured with FLIPR device on […] cells and given as Intrinsic activity; assay type: functional, Homo sapiens; outline: as §5
IMR-32 [29] = assay: Cholinergic interactions was measured with FLIPR device on IMR-32 cells of human neuroblastoma clonal line, given as effective dose; assay type: functional, cell-based; outline: as §5
Mus musculus [30] = assay: Minimal dose able to induce a statistically significant increase of the pain threshold, done on mouse; sc; assay type: functional; outline: as §2
TE-671 [31] = assay: Cholinergic interactions was measured with FLIPR device on TE671 cells and given as Intrinsic activity; assay type: functional, Homo sapiens; outline: as §5
Mus musculus [32] = assay: Maximal nontoxic dose of the compound, done on mouse; sc; assay type: functional; outline: as §3
Mus musculus [33] = assay: Licking latency was measured after 45 min treatment (at dose=3 mg/kg) by using mouse hot plate test; assay type: functional; outline: as §1
Mus musculus [34] = assay: Licking latency was measured before treatment (at dose=3 mg/kg) by using mouse hot plate test; assay type: functional; outline: as §4
Mus musculus [35] = assay: Licking latency was measured after 15 min treatment (at dose=3 mg/kg) by using mouse hot plate test; assay type: functional; outline: as §1
Mus musculus [36] = assay: Licking latency was measured after 30 min treatment (at dose=3 mg/kg) by using mouse hot plate test; assay type: functional; outline: as §1

Row | SMILES | Licking latency (Mus musculus [1]) [s] | Analgesic efficacy compared to morphine (Mus musculus [2]) [%] | MAD (Mus musculus [4]) [mg/kg] | Licking latency (Mus musculus [5]) [s] | Licking latency (Mus musculus [6]) [s] | Licking latency (Mus musculus [8]) [s] | Licking latency (Mus musculus [9]) [s] | Analgesic efficacy compared to epibatidine (Mus musculus [11]) [%] | MNTD (Mus musculus [12]) [mg/kg] | also measured
1 | Clc1cc(N2CC3CCC(C2)N3)ncn1 | 22.2 | 127 | 10 | 19.7 | 19.6 | 13.6 | 14.9 | 156 | 30 | Licking latency (Mus musculus [3]): 38.5 s; Licking latency (Mus musculus [7]): 39.1 s; Licking latency (Mus musculus [10]): 39.5 s
2 | Clc1ccnc(N2CC3CCC(C2)N3)n1 | 26.3 | 60 | 5 | 21.2 | 22.1 | 14.6 | – | 75 | 15 | Licking latency (Mus musculus [13]): 20.5 s; Licking latency (Mus musculus [14]): 17.8 s; Licking latency (Mus musculus [15]): 15.6 s; Licking latency (Mus musculus [16]): 15 s
3 | CCN1C2CCC1CN(c1ccc(Cl)nn1)C2 | 19.3 | 61 | 10 | 18.4 | 16.4 | 13.2 | 14.3 | 74 | 20 | Licking latency (Mus musculus [17]): 20.5 s; Licking latency (Mus musculus [18]): 26 s; Licking latency (Mus musculus [19]): 20.8 s
4 | Clc1ccc(N2C3CCC2CN(Cc2ccccc2)C3)nn1 | – | – | – | – | – | – | – | – | >50 | Licking latency (Mus musculus [20]): 14.8 s; Licking latency (Mus musculus [21]): 17.2 s; MAD (Mus musculus [22]): inactive; Licking latency (Mus musculus [23]): 17.6 s; Licking latency (Mus musculus [24]): 15.3 s
5 | Clc1ccc(C2CC3CC[C@H]2N3)cn1 (some centres undefined) [EPIBATIDINE] | – | – | – | – | – | – | – | – | – | EC50 (TE-671 [25]): 1260 nM; Efficacy (Mus musculus [2]): 82%; EC50 (K177 cell line [26]): 350 nM; Intrinsic activity (IMR-32 [27]): 145.6%; Intrinsic activity (K177 cell line [28]): 148.1%; EC50 (IMR-32 [29]): 34 nM; MAD (Mus musculus [30]): 1 µg/kg; Efficacy (Mus musculus [11]): 100%; Intrinsic activity (TE-671 [31]): 79.5%; MNTD (Mus musculus [32]): 7 µg/kg
6 | Clc1nccc(N2CC3CCC(C2)N3)n1 | 31.1 | 82 | 3 | 26 | 24.3 | 15.3 | – | 99 | 15 | Licking latency (Mus musculus [33]): 16.2 s; Licking latency (Mus musculus [34]): 14.5 s; Licking latency (Mus musculus [35]): 21.3 s; Licking latency (Mus musculus [36]): 17.4 s

From ChEMBL document CHEMBL1131482 (J Med Chem, 1998)
